Reference: ChEMBL document CHEMBL5042498, “Development of 3-(4-Chlorophenyl)-1-(phenethyl)urea Analogues as Allosteric Modulators of the Cannabinoid Type-1 Receptor: RTICBM-189 is Brain Penetrant and Attenuates Reinstatement of Cocaine-Seeking Behavior” (J Med Chem, 2022)
Activity calls are given as the source filed them. The calls are words filed in the database; no cut-off is given here.

What was measured:
Cannabinoid receptor 1 [1] = molecular target: T1, Cannabinoid receptor 1 (Homo sapiens, UniProt P21554); test: Allosteric antagonist activity at human CB1 receptor expressed in CHO-RD-HGA16 cells overexpressing Galpha16 assessed as inhibition of CP55940-stimulated calcium mobilization incubated for 15 mins FLIPR assay; format: functional, cell-based
T1 sequence (P21554 whole entry): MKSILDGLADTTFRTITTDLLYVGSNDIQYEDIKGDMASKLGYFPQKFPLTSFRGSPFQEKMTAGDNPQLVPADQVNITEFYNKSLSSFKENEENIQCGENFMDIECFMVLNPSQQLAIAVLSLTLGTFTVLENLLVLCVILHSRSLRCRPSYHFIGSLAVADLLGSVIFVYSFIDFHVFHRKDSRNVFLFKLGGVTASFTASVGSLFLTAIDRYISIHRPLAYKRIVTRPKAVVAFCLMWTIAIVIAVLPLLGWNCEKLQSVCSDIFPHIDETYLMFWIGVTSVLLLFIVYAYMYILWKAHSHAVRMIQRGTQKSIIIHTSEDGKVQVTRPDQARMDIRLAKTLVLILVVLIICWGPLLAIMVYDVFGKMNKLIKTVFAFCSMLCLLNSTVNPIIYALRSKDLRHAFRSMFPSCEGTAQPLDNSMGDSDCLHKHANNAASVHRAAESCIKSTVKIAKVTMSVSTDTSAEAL

[2] = Apparent permeability across apical to basolateral side in MDCK-MDR1 cells at 10 uM measured upto 90 mins by LC-MS/MS analysis; format: ADME, cell-based, Canis lupus familiaris; settings: dog, mdck-mdr1, 1.5 h
Method in brief: (§1)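 MDCK-MDR1 cells (passage 5) were grown 3 days on polycarbonate Transwell supports and equilibrated 30 min at 37 °C in HBSS with 10 mM HEPES and 0.25% BSA, pH 7.4, before TEER was measured. Test article at 10 μM was placed in the donor chamber (apical or basolateral), with light agitation at 37 °C. Receiver samples were taken at 30, 60 and 90 min and analysed by LC-MS/MS. Papp = (dQ/dt)/(A·Ci·60). References were atenolol, propranolol and digoxin.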

[3] = AUC infinity in Sprague-Dawley rat brain 10 mg/kg, ip measured upto 24 hrs post dose by LC-MS/MS analysis
[4] = Aqueous solubility of compound; format: physicochemical; settings: buffer
[5] = Apparent permeability across basolateral to apical side in MDCK-MDR1 cells at 10 uM measured upto 90 mins by LC-MS/MS analysis; format: ADME, cell-based, Canis lupus familiaris; settings: dog, mdck-mdr1, 1.5 h; method in brief: as §1
[6] = Clearance in Sprague-Dawley rat plasma at 10 mg/kg, ip measured upto 24 hrs post dose by LC-MS/MS analysis
[7] = AUC infinity in Sprague-Dawley rat plasma 10 mg/kg, ip measured upto 24 hrs post dose by LC-MS/MS analysis
[8] = Cmax in Sprague-Dawley rat brain at 10 mg/kg, ip measured upto 24 hrs post dose by LC-MS/MS analysis
Rattus norvegicus = test: Attenuation of cocaine reinstatement in 7 day cocaine treated Sprague-Dawley rat assessed as reduction in cocaine seeking behaviour at 10 mg/kg, ip treated for 10 mins prior to administration of cocaine priming injection; format: functional, organism-based
Method in brief: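 Male Sprague-Dawley rats (280-300 g) with jugular catheters self-administered cocaine (0.75 mg/kg/inf, FR1 raised to FR5) in 2-h sessions for 14 days, then underwent 7 days of extinction. On the test day, compound (10 mg/kg) or vehicle was given 10 min before a priming cocaine injection (10 mg/kg i.p.), and lever responding was measured.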

[9] = Metabolic stability in rat liver microsomes assessed as half life in presence of NADPH measured upto 45 mins by LC-MS/MS analysis; format: ADME, Microsome; settings: 0.75 h
Method in brief: (§2)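 Rat liver microsomes (0.5 mg/mL protein) in 100 mM potassium phosphate, pH 7.4, at 37 °C with 1 mM NADPH. Samples were taken at 0, 5, 15, 30 and 45 min, quenched with acetonitrile and analysed by LC/MS/MS. Half-life and clearance were derived from two independent experiments in duplicate.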

[10] = Tmax in Sprague-Dawley rat plasma at 10 mg/kg, ip measured upto 24 hrs post dose by LC-MS/MS analysis
[11] = molecular target: Cannabinoid receptor 2 (Homo sapiens) (UniProt P34972); test: Antagonist activity at human CB2 receptor CP55940-stimulated calcium mobilization incubated for 15 mins FLIPR assay; format: functional; set-up: concentration or dose not given beside the values
Cannabinoid receptor 2 (Homo sapiens), sequence (P34972 whole entry): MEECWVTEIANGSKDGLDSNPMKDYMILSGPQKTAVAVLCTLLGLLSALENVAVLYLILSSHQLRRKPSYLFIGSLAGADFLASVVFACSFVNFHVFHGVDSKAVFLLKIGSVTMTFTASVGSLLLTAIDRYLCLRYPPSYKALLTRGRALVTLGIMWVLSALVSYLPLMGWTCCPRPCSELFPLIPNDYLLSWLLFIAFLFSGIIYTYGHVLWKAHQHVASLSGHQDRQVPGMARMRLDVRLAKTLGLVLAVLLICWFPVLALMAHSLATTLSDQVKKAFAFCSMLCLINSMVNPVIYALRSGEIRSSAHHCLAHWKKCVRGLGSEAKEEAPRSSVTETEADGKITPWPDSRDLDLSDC
Method in brief: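 CB2 antagonist screen in human CB2 CHO-RD-HGA16 cells loaded with Calcium 5 dye. Cells were pretreated 15 min at 37 °C with the test compound at a single concentration (10 μM), then challenged with CP55,940 at its EC80 during the FLIPR read (90 s, 485/525 nm). Response is expressed as % inhibition of the CP55,940 EC80 signal.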

[12] = Tmax in Sprague-Dawley rat brain at 10 mg/kg, ip measured upto 24 hrs post dose by LC-MS/MS analysis
[13] = Toxicity in Sprague-Dawley rat assessed as reduction in locomotion at 10 mg/kg, ip; format: organism-based; settings: in vivo
Method in brief: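 Rats received 10 mg/kg i.p. compound or vehicle 15 min before being placed in locomotion chambers, after at least three days of handling. Locomotor activity was recorded for 30 min and analysed by two-way ANOVA.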

[14] = Metabolic stability in rat liver microsomes assessed as clearance in presence of NADPH measured upto 45 mins by LC-MS/MS analysis; format: ADME, Microsome; settings: 0.75 h; method in brief: as §2
Cannabinoid receptor 1 [15] = molecular target: T1, Cannabinoid receptor 1; test: Allosteric antagonist activity against human CB1 receptor expressed in HEK293 cells membrane measured after 60 mins by [35S]GTPgammaS binding assay; format: functional, cell membranes
Method in brief: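 Membranes from HEK293 cells expressing hCB1 are used in assay buffer (50 mM Tris, 3 mM MgCl2, 0.2 mM EGTA, 100 mM NaCl, 1 mg/ml BSA, pH 7.4). They are preincubated 10 min, then incubated 60 min at 30 °C with 30 μM GDP, 0.1 nM [35S]GTPγS, 100 nM CP55,940 and serially diluted compound (0.1% DMSO final). Nonspecific binding is set with 30 μM unlabeled GTPγS. Reactions are filtered. Data are normalized to CP55,940 alone and fitted by 3-parameter regression; mean of ≥3 experiments in duplicate.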

[16] = molecular target: Cannabinoid receptor 2 (Homo sapiens) (UniProt P34972); test: Agonist activity at human CB2 receptor CP55940-stimulated calcium mobilization at 10 uM incubated for 15 mins FLIPR assay relative to control; format: functional
Method in brief: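 CB2 agonist screen in CHO-RD-HGA16 cells stably expressing human CB2, loaded with Calcium 5 dye for 45 min at 37 °C. Cells were pretreated 15 min with vehicle, then the test compound was added at a single concentration. Fluorescence was read on FLIPR every 1 s for 90 s (485/525 nm). Response is expressed as % of CP55,940 Emax.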

Cannabinoid receptor 1 [17] = molecular target: T1, Cannabinoid receptor 1; test: Antagonist activity at N-terminal tagged human CB1 receptor transfected with HEK293 cells assessed as forskolin-stimulated cAMP level in presence of CP55940 by BRET assay; format: functional, cell-based
Method in brief: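 HEK293 cells stably expressing hCB1 (3HA-tagged at Otago, untagged at RTI) are transiently transfected with the CAMYEL BRET cAMP sensor. Cells are serum-starved 30 min and given 5 μM coelenterazine H final. Compound dilutions are added together with 5 μM forskolin and 1 μM CP55,940. BRET (460/535) is read for about 20 min at 37 °C.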

[18] = Elimination half life in Sprague-Dawley rat plasma 10 mg/kg, ip measured upto 24 hrs post dose by LC-MS/MS analysis
[19] = Plasma protein binding in rat; format: ADME, cell-free
[20] = Cmax in Sprague-Dawley rat plasma at 10 mg/kg, ip measured upto 24 hrs post dose by LC-MS/MS analysis

Structure (SMILES): O=C(NCCc1cccc(Cl)c1)Nc1ccc(Cl)cc1
- IC50 (Cannabinoid receptor 1 [1]): 0.0288 µM
- Papp [2]: 19.2 10^-6 cm/s
- AUC(0-inf) [3]: 1.44 µg·h/mL
- solubility [4]: < 1 µM
- Papp [5]: 21.3 10^-6 cm/s
- CL/F [6]: 14.4 L/h/kg
- AUC(0-inf) [7]: 0.715 µg·h/mL
- Cmax [8]: 0.595 µg/mL
- Activity (Rattus norvegicus): Active
- t1/2 [9]: 14.9 min
- Tmax [10]: 24 min
- Activity [11]: < 35%
- Tmax [12]: 24 min
- Activity [13]: Non-Toxic
- CLH [14]: 99.3 µL/min/mg
- IC50 (Cannabinoid receptor 1 [15]): 5.13 µM
- Emax [16]: < 20%
- IC50 (Cannabinoid receptor 1 [17]): 1.51 µM
- half-life [18]: 37.8 min
- PPB [19]: 99.6%
- Cmax [20]: 0.288 µg/mL
